Measured values published in ChEMBL document CHEMBL1124344, “5-Piperazinylalkyl-2(3H)-oxazolones with neuroleptic activity” (J Med Chem, 1989).

Legend:
[1] = system: Rattus norvegicus; assay: Activity to evoke catalepsy in rats, by administering perorally at a dose of 20 mg/kg; assay type: functional; conditions: route oral, read-out: Inhibition
Method in brief: (§1)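 Rats fasted overnight and given oral doses in arabic gum suspension (10 mL/kg), 1 h before screening or 1 and 5 h before profile testing. Forelegs placed on a horizontal bar 7 cm high, three times at 5-min intervals. Immobility of at least 15 s counts as catalepsy. ED50 is the dose giving catalepsy in 50% of rats, by probit analysis. Parenthetical entries give the maximal dose and percent activity.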

[2] = system: Mus musculus; assay: Antagonistic activity against amphetamine-induced Hypermobility in mice, by administering perorally at a dose of 10 mg/kg; assay type: functional; conditions: route oral
Method in brief: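 Male mice in groups of five, fasted overnight, given oral drug in arabic gum suspension (10 mL/kg) 1 or 5 h ahead. Amphetamine 4 mg/kg ip given 30 min after drug. Ten minutes later locomotion is recorded for 15 min in a photocell actophotometer. ED50 is 50% reduction versus control hypermotility, by probit analysis. Parenthetical entries give the maximal dose and percent activity.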

[3] = system: Rattus norvegicus; assay: Antagonistic activity against apomorphine-induced stereotypy in rats, by administering perorally at a dose of 20 mg/kg; assay type: functional; conditions: route oral
Method in brief: (§2)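 Male rats fasted overnight and given oral doses in arabic gum suspension (10 mL/kg) 1 h, or 1 and 5 h, before challenge. Apomorphine 3 mg/kg iv, with stereotypy observed 20 min later. ED50 is the dose inhibiting stereotypy in 50% of rats, per Janssen's method. Parenthetical entries give the maximal dose and percent activity.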

[4] = system: Mus musculus; assay: Inhibition of spontaneous motor activity in mice, by administering perorally at a dose of 10 mg/kg; assay type: functional; conditions: route oral
Method in brief: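 Mice in groups of five were dosed orally with gum arabic suspensions at 10 mL/kg after an overnight fast, with a vehicle control group. Locomotion was counted for 10 min in a photocell activity cage, in at least two groups per dose. ED50, by probit analysis, is the dose giving 50% inhibition against controls.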

[5] = Lethal dose in mice (LD50) following i.p. dosing; assay type: toxicity, organism-based; conditions: mouse, in vivo, ip
Method in brief: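 Acute toxicity tested in mice by the intraperitoneal route. LD50 is the dose killing 50% of treated mice, computed by Finney probit analysis; values are approximate.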

[6] = system: Rattus norvegicus; assay: Antagonistic activity against apomorphine-induced stereotypy in rats, by administering perorally at a dose of 90 mg/kg; assay type: functional; conditions: route oral; method in brief: as §2
[7] = system: Rattus norvegicus; assay: Activity to evoke catalepsy in rats, by administering perorally at a dose of 90 mg/kg; assay type: functional; conditions: route oral; method in brief: as §1
[8] = system: Mus musculus; assay: Inhibition of spontaneous motor activity in mice, by administering perorally at a dose of 90 mg/kg; assay type: functional; conditions: route oral
Method in brief: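 Mice fasted overnight, then dosed orally with compound (weighed as base) suspended in arabic gum, 10 mL/kg, with vehicle controls; 1 h pretreatment for screening tests, 1 or 5 h for others. Groups of five; locomotor activity counted 10 min in photocell activity cage, at least two groups per dose. ED50 = dose giving 50% inhibition versus controls, by probit analysis.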

[9] = system: Mus musculus; assay: Inhibition of amphetamine-induced hypermobility in mice following p.o. administration.; assay type: functional; conditions: po
Method in brief: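 Compounds were given orally to male mice (gum arabic suspension, 10 mL/kg, fasted) in groups of five. Amphetamine 4 mg/kg ip followed 30 min later. After another 10 min, motility was recorded for 15 min with a photocell actophotometer. ED50, by probit analysis, is the dose giving 50% reduction against controls.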

Oc1nc(-c2ccc(-c3ccccc3)cc2)c(CCN2CCN(c3ccccc3)CC2)o1
percent of rats showing catalepsy at 20 mg/kg [1]: 0%
inhibition in vivo at 10 mg/kg [2]: 33%
inhibition in vivo at 20 mg/kg [3]: 0%
inhibition in vivo at 10 mg/kg [4]: 32%
LD50 [5]: 750 mg/kg

Oc1nc(-c2ccc(F)cc2)c(CCN2CCN(c3cc(Cl)ccc3Cl)CC2)o1
inhibition in vivo at 90 mg/kg [6]: 0%
inhibition in vivo at 90 mg/kg [7]: 0%
inhibition in vivo at 90 mg/kg [8]: 45%
ED50 [9]: 10 mg/kg
LD50 [5]: 750 mg/kg
